From ChEMBL document CHEMBL1128574, “Glycosylated peptide hormones: pharmacological properties and conformational studies of analogues of [1-desamino,8-D-arginine]vasopressin” (J Med Chem, 1995) come the findings set out here.

Series [1] in a line: Bioavailability in rat administered i.d. The series is classed as ADME, organism-based. The note with it: in vivo. The gist of the method: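 Computed as (AUCii/doseii)/(AUCiv/doseiv). Anaesthetized male Sprague-Dawley rats received 100 μg intraintestinally into a cannulated jejunal segment or 1.0 μg iv via jugular vein, both in 0.9% NaCl. Plasma levels by RIA; AUC by trapezoidal rule.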

The subject of series [2] is Rattus norvegicus. The series is described as follows: Area under the curve administered intraintestinal in rats. Conditions: in vivo, other. The format is ADME, organism-based. The procedure, abridged:
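Anaesthetized (Inactin) male Sprague-Dawley rats, 250–300 g, kept at 37 °C. 100 μg peptide in 1 mL 0.9% NaCl given into a cannulated, rinsed 15 cm small-intestine segment starting 10 cm distal to pylorus, after 30 min recovery. Carotid blood sampled, EDTA plasma assayed by RIA (antibody ADA 6). AUC by trapezoidal rule; mean ± SEM of n rats.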

In series [3] the test system is Rattus norvegicus. The series is described as follows: Area under the curve administered intravenously in rats. The note with it: in vivo, iv. The format is ADME, organism-based. The gist of the method:
(§1)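 Anaesthetized (Inactin) male Sprague-Dawley rats, 250–300 g. 1.0 μg peptide in 0.2 mL sterile 0.9% NaCl injected into a catheterized jugular vein. Carotid blood samples (0.2 mL) taken as EDTA plasma and quantified by RIA (ADA 6 antibody, [125I]Tyr2-DDAVP tracer). Half-life and trapezoidal AUC given as mean ± SEM of n rats.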

The nature of series [4]: Cmax value administered intraintestinal in rats. The format is ADME, organism-based. Conditions: rat, in vivo. The procedure, abridged:
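Anaesthetized (Inactin) male Sprague-Dawley rats, 250–300 g, 37 °C. 100 μg peptide in 1 mL 0.9% NaCl given into a cannulated 15 cm intestinal segment. Plasma peptide measured by RIA at set time points; the maximal plasma concentration is reported as mean ± SEM of n rats.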

A short description of series [5]: Degradation in vitro by alpha-chymotrypsin. The series is classed as ADME. The gist of the method:
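Peptide (1 mM final) incubated with α-chymotrypsin (1 mg/mL final) at 37 °C in 25 mM Tris, 65 mM NaCl, 2.5 mM CaCl2, pH 7.8. Reaction stopped with ice-cold TCA and centrifuged. Remaining peptide measured over time by RP-HPLC against an enzyme-free reference, giving the half-life.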

Series [6] is described as follows: Degradation in vitro by rat intestinal juice. The series is classed as ADME, organism-based. The gist of the method:
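Rat intestinal juice was a 0.9% NaCl rinse of a 10 cm small-intestine segment, centrifuged at 10000g and stored at −20 °C. Incubation matched the chymotrypsin assay (1 mM peptide, 37 °C, pH 7.8) except for 165 mM Tris. Juice amount was set to degrade DDAVP at 2%/min. Time course by RP-HPLC.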

The nature of series [7]: Half life administered intravenously in rats. The series is classed as ADME, organism-based. Conditions: rat, in vivo, iv. The gist of the method:
as §1

The nature of series [8]: Relative transport rate as the ratio of transport rate to that of PEG 1000. The series is classed as ADME. The procedure, abridged: (§2)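 Rat small-intestine pieces, about 35 cm distal to pylorus and free of Peyer's patches, mounted in a modified Ussing chamber (1.47 cm2) at 37 °C in oxygenated Krebs-Ringer, pH 7.4. Peptide, [3H]PEG 1000 and [14C]PEG 4000 added apically. Basolateral samples taken every 15 min and assayed by RIA or scintillation counting. Papp = (dQ/dt)/(A·C0), expressed relative to each PEG.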

A short description of series [9]: Relative transport rate as the ratio of transport rate to that of PEG 4000. The series is classed as ADME. The gist of the method: as §2
The target in series [10] is T1, Vasopressin receptor (Rattus norvegicus) (UniProt P48974+P30560+Q00788).
In series [11] the target is T1, Vasopressin receptor (Rattus norvegicus). The series is described as follows: Percent inhibition of vasopressin receptor agonistic activity in vivo in rats. The series is classed as functional, organism-based. Conditions: concentration not given here. The procedure, abridged:
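Overnight-hydrated male Sprague-Dawley rats. Peptide injected 1 min before a fixed vasopressin dose, set per rat to give similar antidiuretic responses. Inhibition was read at a 330-fold molar excess over vasopressin as percent inhibition of the antidiuretic effect. Mean of two experiments.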

For series [12] the target is unchanged. The series is described as follows: Compound was tested in vitro for its ability to displace radioligand [3H]vasopressin from the vasopressin receptor in rat renal medullary membrane in absence of V1-antagonist. The format is functional, cell membranes. Conditions: Renal medulla. The procedure, abridged:
(§3)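 Rat renal medullary membranes (250 μg protein) incubated for 120 min at room temperature with 1 nM [3H]vasopressin and increasing peptide concentrations, with or without 10 nM of the V1 antagonist [Phenylac1,D-Tyr(Me)2,Arg6,8,Lys-NH2 9]vasopressin. Membranes were pelleted and washed, and bound label was counted by liquid scintillation.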

For series [13] the target is unchanged. The series is described as follows: Compound was tested in vitro for its ability to displace radioligand [3H]vasopressin from the vasopressin receptor in rat renal medullary membrane in presence of V1-antagonist. The note with it: Renal medulla. The series is classed as functional, cell membranes. The gist of the method: as §3

SMILES strings stand for the structures. Bridge positions count the residues as written; N and C are the ends. Square brackets hold non-standard residues; d marks the D form. Peptide text beside a SMILES is read from it. * marks the point of attachment. X2 = CC(=O)OC[C@@H]1O[C@@H](*)[C@@H](OC(C)=O)[C@@H](OC(C)=O)[C@H]1OC(C)=O; X1 = OC[C@@H]1O[C@@H](*)[C@@H](O)[C@@H](O)[C@H]1O; Mpa = O=C(O)CCS

Usually bioavailability stands for the share of a dose that reaches the circulation, judged against a reference dose that is usually intravenous. Higher therefore signals good availability. A word on the AUC: it is concentration integrated over time. High values mean more exposure, low ones less exposure. The Cmax is the highest concentration seen after dosing. A word on the half-life: it is how long it takes for the measured level to halve. Low values mean rapid decline, high ones slow decline. In the case of `NC(=O)CNC(=O)[C@@H](CCCN=C(N)N)NC(=O)[C@@H]1CCCN1C(=O)[C@@H]1CSSCCC(=O)N[C@H](Cc2ccc(O)cc2)C(=O)N[C@@H](Cc2ccccc2)C(=O)N[C@@H](CO)C(=O)N[C@@H](CC(N)=O)C(=O)N1`, the bioavailability in series [1] was 0.5%. Further, the AUC in the series on Rattus norvegicus [2] came out at 141 ng·min/mL; with Rattus norvegicus [3], 278 ng·min/mL. The molecule also registered a Cmax in series [4] of 1.4 ng/mL. The half-life in series [5] was found to be 37 min; in series [6] it was 280 min; in series [7] it was 32 min. Further, the Ratio amounted to 0.62 in series [8] and 1.66 in series [9].

Consider `NC(=O)CNC(=O)[C@H](CCCN=C(N)N)NC(=O)[C@@H]1CCCN1C(=O)[C@@H]1CSSCCC(=O)N[C@H](Cc2ccc(O)cc2)C(=O)N[C@@H](Cc2ccccc2)C(=O)N[C@@H](CO)C(=O)N[C@@H](CC(N)=O)C(=O)N1`, for which the Antidiuretic activity in [10] is 810 IU µM-1.

In general, inhibition refers to the relative decrease from the control value, in per cent. `NC(=O)CNC(=O)[C@H](CCCN=C(N)N)NC(=O)[C@@H]1CCCN1C(=O)[C@@H]1CSSCCC(=O)N[C@@H](Cc2ccc(O)cc2)C(=O)N[C@@H](Cc2ccccc2)C(=O)N[C@@H](CO[C@@H]2O[C@@H](CO)[C@H](O)[C@H](O)[C@@H]2O)C(=O)N[C@@H](CC(N)=O)C(=O)N1` ([Mpa]YFS(X1)NCPRG-NH2; disulfide 1-6) displayed a bioavailability in series [1] of 1.6%. In addition, the AUC in the series on Rattus norvegicus [2] amounted to 345 ng·min/mL; in the series on Rattus norvegicus [3], 211 ng·min/mL. Also, the Cmax in [4] was found to be 2.5 ng/mL. Moreover, the figures for the half-life in [5], in series [6] and in series [7] were 37 min, 320 min and 20 min, respectively. The inhibition in [11] amounted to 4%. Besides, the Displacement in [12] and in series [13] was 55% throughout. Also, the values for the Ratio in series [8] and in series [9] were 0.96 and 2.56, respectively. Besides, the Antidiuretic activity in series [10] was 0.06 IU µM-1.

In series [1], `CC(=O)OC[C@@H]1O[C@@H](OC[C@@H]2NC(=O)[C@H](Cc3ccccc3)NC(=O)[C@H](Cc3ccc(O)cc3)NC(=O)CCSSC[C@@H](C(=O)N3CCC[C@H]3C(=O)N[C@@H](CCCN=C(N)N)C(=O)NCC(N)=O)NC(=O)[C@H](CC(N)=O)NC2=O)[C@@H](OC(C)=O)[C@@H](OC(C)=O)[C@H]1OC(C)=O` ([Mpa]YFS(X2)NCPRG-NH2; disulfide 1-6) returned a bioavailability of 2.1%. Besides, the AUC in the series with Rattus norvegicus [2] is 620 ng·min/mL; in the series on Rattus norvegicus [3], 298 ng·min/mL. In series [4], this molecule returned a Cmax of 3.6 ng/mL. For the same molecule, the figures for the half-life in series [5], in series [6] and in series [7] were 180 min, 230 min and 35 min, respectively. The molecule further came in with an inhibition in series [11] of 3%. Also, the Displacement in series [12] and in [13] was 45% in each case. Also, the figures for the Ratio in series [8] and in series [9] were 1.09 and 2.83, respectively. Also, the Antidiuretic activity in series [10] is 0.31 IU µM-1.

With `NC(=O)CC[C@@H]1NC(=O)[C@H](Cc2ccccc2)NC(=O)[C@H](Cc2ccc(O)cc2)NC(=O)CCSSC[C@@H](C(=O)N2CCC[C@H]2C(=O)N[C@H](CCCN=C(N)N)C(=O)NCC(N)=O)NC(=O)[C@H](CC(N)=O)NC1=O` [DESMOPRESSIN], the bioavailability in [1] was 0.1%. For the same molecule, the AUC with Rattus norvegicus [2] stood at 52 ng·min/mL; in the series on Rattus norvegicus [3], 459 ng·min/mL. In addition, the concentration in series [4] peaked (Cmax) at 0.8 ng/mL. The half-life in series [5] is 13 min; in [6], 20 min; in [7], 39 min. In addition, the Ratio in [8] was found to be 0.57; in series [9], 1.57.
